Results collected from several papers.
Lines come from different studies, so protocols differ.
Target: Serine/threonine-protein kinase NLK (NLK, Homo sapiens, UniProt Q9UBE8)
One construct used (Q9UBE8 1-527): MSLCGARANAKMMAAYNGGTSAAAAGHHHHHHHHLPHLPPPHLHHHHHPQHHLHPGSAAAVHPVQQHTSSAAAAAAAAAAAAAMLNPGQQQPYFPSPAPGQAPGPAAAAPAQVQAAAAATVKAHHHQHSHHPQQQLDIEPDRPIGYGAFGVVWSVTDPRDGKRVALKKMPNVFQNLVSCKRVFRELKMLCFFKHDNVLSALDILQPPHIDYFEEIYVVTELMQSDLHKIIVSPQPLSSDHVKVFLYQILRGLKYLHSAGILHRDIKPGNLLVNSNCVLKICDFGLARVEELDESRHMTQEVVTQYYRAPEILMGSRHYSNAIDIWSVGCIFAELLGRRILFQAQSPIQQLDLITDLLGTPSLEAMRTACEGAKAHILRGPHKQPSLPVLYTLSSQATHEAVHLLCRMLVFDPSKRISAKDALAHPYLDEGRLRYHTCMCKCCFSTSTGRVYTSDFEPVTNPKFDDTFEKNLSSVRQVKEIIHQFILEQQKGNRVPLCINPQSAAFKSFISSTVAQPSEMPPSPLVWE

Compound | observed | method | concentration | remaining binding [%]
O=C(O)[C@@H]1[C@@H](Cn2nnc3ccccc3c2=O)CC[C@H]1C(=O)c1ccc(OCCC2CCOCC2)cc1 | cell-free assay | competition with immobilised ligand | 1 µM | 86
CN(CCCC(F)(F)F)c1nccc(-c2cnn3ncccc23)n1 | binding |  | 1 µM | 66
Cc1c(C(=O)O)cc(-c2ccc(C3CCNCC3)cc2)c2ccc(-c3ccc(C(F)(F)F)cc3)cc12 | binding | competition with immobilised ligand | 1 µM | 100
Cc1cnc(Nc2ccc(C(=O)N3CCC(N4CCCC4)CC3)cc2)nc1-c1cc2ccccc2s1 | binding | competition with immobilised ligand | 1 µM | 69
C[C@@H]1CN(c2cc(-c3nn(C)c4ccc(OC5(C)CC5)cc34)ncn2)C[C@H](C)O1 | cell-free assay | competition with immobilised ligand | 1 µM | 96
COc1ncc2cc3ccccc3nc2c1C#N | binding | competition with immobilised ligand | 5 µM | 100
O=C(NCc1ncc(C(F)(F)F)cc1Cl)c1ccc2c(c1)C1(CCS(=O)(=O)CC1)[C@@H](C1CC1)N2S(=O)(=O)c1ccc(F)cc1 | cell-free assay | competition with immobilised ligand | 1 µM | 89
C=CC(=O)N1CCC(C(=O)NCC(=O)N2CCN(c3nc(-c4cnc(N)nc4C(F)F)nc(N4CCOCC4)n3)CC2)CC1 | binding | competition with immobilised ligand | 1 µM | 94
CO[C@@H](C)c1c(Nc2ccc([C@@H](N(C)C(=O)C3CCS(=O)(=O)CC3)C(F)(F)F)cc2)cnc2cc(Cl)nn12 | cell-free assay | competition with immobilised ligand | 1 µM | 84
O=C(Nc1c[nH]nc1C(=O)NC1CCNCC1)c1cc(F)cc(F)c1 | binding | competition with immobilised ligand | 1 µM | 90
O=C(c1ccc(Nc2ncc(Cl)c(-c3ccc(Cl)s3)n2)cc1)N1CCC(N2CCCC2)CC1 | binding | competition with immobilised ligand | 1 µM | 98
COc1cnc(Nc2cccc(S(N)(=O)=O)c2)nc1N1CCN(c2ccccc2)CC1 | binding | competition with immobilised ligand | 1 µM | 96
N[C@H]1CCN(c2nccc(-c3cnn4ncccc34)n2)C1 | binding |  | 1 µM | 76
O=C(Nc1ccc(Oc2ccc(F)cc2)cc1)N1CCc2ncccc2[C@H]1c1ccc(F)cc1 | cell-free assay | competition with immobilised ligand | 1 µM | 87
CN(C)c1nccc(-c2cnc3ncccn23)n1 | binding |  | 1 µM | 74
O=C(c1ccc(Nc2nccc(-c3cc4ccccc4s3)n2)cc1)N1CCC(N2CCCC2)CC1 | binding | competition with immobilised ligand | 1 µM | 93
CN(C)c1ncc(F)c(-c2cnn3ncccc23)n1 | binding |  | 1 µM | 74
CN([C@@H]1CCc2c(CC(=O)O)c3cc(S(C)(=O)=O)ccc3n2C1)S(=O)(=O)c1ccc(F)cc1 | cell-free assay | competition with immobilised ligand | 1 µM | 100
C[C@H]1CCN(c2nccc(-c3cnn4ncccc34)n2)C1 | binding |  | 1 µM | 100
CNC(=O)[C@@H]1CC[C@@H](n2c(-c3ccc4cnccc4c3)nc3ccc(C(=O)NCc4cccc(C(N)=O)c4)cc32)C1 | binding | competition with immobilised ligand | 1 µM | 100
Cc1cnn2ncc(-c3ccnc(N(C)C)n3)c2c1 | binding |  | 1 µM | 100
CCN1CCN(Cc2ccc(C(=O)Nc3ccc(C)c(Oc4ccc5c(c4)CC(=O)N5)c3)cc2C(F)(F)F)CC1 | binding | competition with immobilised ligand | 1 µM | 79
